Assay results as given in ChEMBL document CHEMBL1629550 (Antimicrob Agents Chemother, 2008).
Calls of active or inactive are those of the source. The rule behind the calls is not given here.

Legend:
Listeria monocytogenes [1] = assay: Antibacterial activity against Listeria monocytogenes EGD-e in BALB/c mouse central nervous system listeriosis model assessed as mouse survival at 50 mg/kg, ip administered 36 hrs postinfection every 12 hrs for 5 days measured after 2 months; type: functional, organism-based; set-up: dose 50 mg/kg
Summary of the method: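 BALB/c females were infected i.v. with 1 × 10^5 EGD-e. Starting 36 h after infection, they were dosed i.p. at 50 mg·kg−1 every 12 h for 5 days (n = 20); saline controls n = 5. Deaths were checked twice daily from 36 h post-infection. Survivors were followed for 2 months for relapse, and survival was analysed by Kaplan-Meier.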

Listeria monocytogenes [2] = assay: Antibacterial activity against Listeria monocytogenes EGD-e in BALB/c mouse central nervous system listeriosis model assessed as increase in mouse survival at 50 mg/kg, ip administered 36 hrs postinfection as single dose; type: functional; details: route intraperitoneal
Summary of the method: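 Female BALB/c mice, 7–8 weeks old, were infected via the lateral tail vein with 1 × 10^5 EGD-e in 0.5 ml saline. At 36 h they received a single 50 mg·kg−1 i.p. dose in isotonic saline (0.1 ml), with n = 12. Controls got saline (n = 5). Death was checked twice daily from 36 h, and survivors were followed 2 months. Results were plotted as Kaplan-Meier estimates.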

Listeria monocytogenes [3] = assay: Antibacterial activity against Listeria monocytogenes EGD-e in BALB/c mouse central nervous system listeriosis model assessed as reduction in bacterial count in liver at 50 mg/kg, ip administered 36 hrs postinfection as single dose measured within 6 hr; type: functional, organism-based; set-up: dose 50 mg/kg
Summary of the method: (§1)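 Female BALB/c mice (7–8 weeks) were infected i.v. with 1 × 10^5 EGD-e and given one i.p. dose of 50 mg·kg−1 at 36 h; saline was given to controls. Groups of three were sampled at 1, 6, 24 and 48 h. Blood and homogenized liver, spleen and brain were serially diluted 10-fold on BHI agar and counted after 24 h at 37°C. Results are mean ± SE log10 CFU/organ or per ml blood.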

Listeria monocytogenes [4] = assay: Antibacterial activity against Listeria monocytogenes EGD-e in BALB/c mouse central nervous system listeriosis model assessed as log reduction in bacterial CFU per ml of blood at 50 mg/kg, ip administered 36 hrs postinfection as single dose measured within 1 hr; type: functional; details: route intraperitoneal; summary of the method: as §1
Listeria monocytogenes [5] = assay: Antibacterial activity against Listeria monocytogenes EGD-e in BALB/c mouse central nervous system listeriosis model assessed as increase in mouse survival at 50 mg/kg, ip administered 36 hrs postinfection every 12 hrs for 5 days; type: functional; details: route intraperitoneal
Summary of the method: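 Female BALB/c mice, 7–8 weeks old, were infected i.v. via the tail vein with 1 × 10^5 EGD-e in 0.5 ml saline. From 36 h they received 50 mg·kg−1 i.p. in isotonic saline (0.1 ml) every 12 h for 5 days, with n = 20. Controls got saline (n = 5). Death was checked twice daily, and survivors were followed 2 months for relapse. Results were plotted as Kaplan-Meier estimates.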

Listeria monocytogenes [6] = assay: Antibacterial activity against Listeria monocytogenes EGD-e in BALB/c mouse central nervous system listeriosis model assessed as reduction in bacterial count in spleen at 50 mg/kg, ip administered 36 hrs postinfection as single dose measured within 6 hr; type: functional, organism-based; set-up: dose 50 mg/kg; summary of the method: as §1
[7] = Cmax in plasma in Listeria monocytogenes EGD-e infected BALB/c mouse central nervous system listeriosis model at 50 mg/kg, ip administered 36 hrs postinfection as single dose; type: ADME, organism-based; set-up: dose 50 mg/kg, route intraperitoneal
Summary of the method: (§2)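 Female BALB/c mice, 7–8 weeks old, were infected i.v. via the tail vein with 1 × 10^5 EGD-e. At 36 h they received one i.p. dose of 50 mg·kg−1 in isotonic saline. Groups of six were killed at 0–480 min. Blood-cleared brain homogenate and plasma were deproteinized with acetonitrile, with ciprofloxacin as internal standard, and analysed by reverse-phase HPLC with fluorescence detection (ex 290/em 550 nm). Cmax was read from the curves; AUC24 was calculated by the trapezoidal rule.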

[8] = AUC (24 hrs) in plasma in Listeria monocytogenes EGD-e infected BALB/c mouse central nervous system listeriosis model at 50 mg/kg, ip administered 36 hrs postinfection as single dose; type: ADME, organism-based; set-up: time < 24 hr, dose 50 mg/kg, route intraperitoneal; summary of the method: as §2
Listeria monocytogenes [9] = assay: Antibacterial activity against Listeria monocytogenes EGD-e in BALB/c mouse central nervous system listeriosis model assessed as reduction in bacterial count in spleen at 50 mg/kg, ip administered 36 hrs postinfection as single dose measured within 1 hr; type: functional, organism-based; set-up: dose 50 mg/kg; summary of the method: as §1
Listeria monocytogenes [10] = assay: Antibacterial activity against Listeria monocytogenes EGD-e in BALB/c mouse central nervous system listeriosis model assessed as reduction in bacterial count in liver at 50 mg/kg, ip administered 36 hrs postinfection as single dose measured within 1 hr; type: functional, organism-based; set-up: dose 50 mg/kg; summary of the method: as §1

| SMILES | Activity (Listeria monocytogenes [1]) | Time (Listeria monocytogenes [2]) [h] | Activity (Listeria monocytogenes [3]) | FC (Listeria monocytogenes [4]) | Activity (Listeria monocytogenes [5]) [%] | Activity (Listeria monocytogenes [6]) | Cmax [7] [ng/mL] | AUC at 24 h [8] [ng·h/mL] | Activity (Listeria monocytogenes [9]) | Activity (Listeria monocytogenes [10]) |
| --- | --- | --- | --- | --- | --- | --- | --- | --- | --- | --- |
| CC1(C)S[C@@H]2[C@H](NC(=O)[C@H](N)c3ccc(O)cc3)C(=O)N2[C@H]1C(=O)O [AMOXICILLIN] | Active | 12 | Active | 1 | 75 | Active | – | – | – | – |
| COc1c(N2C[C@@H]3CCCN[C@@H]3C2)c(F)cc2c(=O)c(C(=O)O)cn(C3CC3)c12 [MOXIFLOXACIN] | Active | 24 | – | – | 100 | – | 17300 | 27100 | Active | Active |
